pEC50, pIC50: −log10 of the molar value. Values belong to the compound of their own block, whether it stands above or below them. Active and inactive are the calls of the source. The calls are words filed in the database; no cut-off is given here.
What was measured:
[1] = Inhibition of human HSC proliferation after 4 days by luminescent cell viability assay; conditions: 96 h
In short: (§1)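 Sixth-passage HSCs (kept as neurospheres in DMEM/F12 with bFGF, EGF, B27) plated at 1×10^3 cells/well in basic medium, left 24 h, then given serial dilutions for 4 days. DMSO as negative control, bFGF as positive control. Read-out by CellTiter-Glo: reagent added to the cells, 10 min at ambient temperature, then luminescence read. Values relative to DMSO (100%). At least triplicate, repeated three times, mean ± SD.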

[2] = Solubility of the compound in DMSO; type: physicochemical
[3] = Cytotoxicity against human HSC after 4 days at 100 uM by luminescent cell viability assay; conditions: 96 h; in short: as §1
[4] = Induction of human HSC proliferation after 4 days by luminescent cell viability assay; type: functional; conditions: for pEC50: Homo sapiens, 96 h, read-out: EC50; in short: as §1
Homo sapiens [5] = species on record: Homo sapiens; experiment: Induction of human HSC proliferation under serum free condition after 4 days by cell counting and luminescent cell viability assay; type: functional
In short: (§2)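 HSCs kept serum-free without bFGF, seeded at 1×10^3 cells/well, then given a range of concentrations for 2, 4 and 6 days. Read at each time point by phase-contrast imaging, cell counting (three pictures per group, haemocytometer) and CellTiter-Glo luminescence. DMSO as negative control, bFGF as positive control. Mean ± SD.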

Homo sapiens [6] = species on record: Homo sapiens; experiment: Induction of human HSC proliferation under serum free condition at 5 to 40 uM by cell counting and luminescent cell viability assay; type: functional; conditions: TDE = time-dependent effect; in short: as §2
[7] = Induction of human HSC proliferation assessed as population doubling time at 41.6 uM by cell counting and luminescent cell viability assay (reference value: 73.6 hrs); type: functional
[8] = Cytotoxicity against human HSC assessed as morphological changes 13.8 to 40.2 uM up to 6 days by phase contrast microscopy; conditions: 144 h
In short: (§3)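 Phase-contrast microscope images of HSCs treated with various concentrations, DMSO or bFGF, taken at 2, 4 and 6 days. Scored by morphology, including signs of differentiation such as axonal growth or adipose drop appearance.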

[9] = Cytotoxicity against human HSC assessed as axonal growth or adipose drop appearance 13.8 to 40.2 uM up to 6 days by phase contrast microscopy; conditions: 144 h; in short: as §3
Homo sapiens [10] = species on record: Homo sapiens; experiment: Induction of human HSC proliferation assessed as fold increase after 6 days by direct phase contrast microscopy; type: functional; in short: as §2
Homo sapiens [11] = species on record: Homo sapiens; experiment: Induction of human CSC proliferation after 4 days by luminescent cell viability assay; type: functional
In short: (§4)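 Third-passage CSCs (maintained in IMDM with 10% FBS and 2-mercaptoethanol) plated at 1×10^3 cells/well in basic medium, left 24 h, then treated for 4 days. DMSO as negative control. Viability read by CellTiter-Glo luminescence after 10 min at ambient temperature. At least triplicate, repeated three times, mean ± SD.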

Homo sapiens [12] = species on record: Homo sapiens; experiment: Induction of human PSC proliferation after 4 days by luminescent cell viability assay; type: functional
In short: as §4, with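 “Sixth-passage PSCs (expanded” for “Third-passage CSCs (maintained”, “DMEM/F12, 7.33 mM glucose,” for “IMDM”, “20 ng/mL bFGF)” for “2-mercaptoethanol)”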

Structure (SMILES): NNC(=S)Nc1ccc(-c2nnc(S)o2)cc1Br
Activity [3]: Toxic | solubility [2]: soluble | pEC50 [4]: 5.00

Structure (SMILES): S=C(NNCc1ccccc1)Nc1ccc(-c2nnc(S)o2)cc1
solubility [2]: soluble | EC50 [4]: Not Active

Structure (SMILES): COc1ccc(NNC(=S)Nc2ccc(-c3nnc(S)o3)cc2)cc1
pIC50 [1]: 4.37 | solubility [2]: soluble

Further lines, with some results ahead:

solubility [2]: soluble
Structure (SMILES): S=C(NNc1ccccc1)Nc1ccc(-c2nnc(S)o2)cc1
pIC50 [1]: 5.08

solubility [2]: soluble
Structure (SMILES): S=C(NNc1ccc(Cl)cc1)Nc1ccc(-c2nnc(S)o2)cc1
pIC50 [1]: 5.49

solubility [2]: soluble
Structure (SMILES): CNNC(=S)Nc1ccc(-c2nnc(S)o2)cc1

solubility [2]: soluble
Structure (SMILES): NNC(=S)Nc1ccc(-c2nnc(S)o2)cc1 [STEMAZOLE]
Activity (Homo sapiens [5]): Dose-dependent effect | Activity (Homo sapiens [6]): tde | Time [7]: 48.5 h | Activity [8]: Non-toxic | Activity [9]: Non-toxic | fold change (FC) (Homo sapiens [10]): 3 | Activity [3]: Non-toxic | Activity (Homo sapiens [11]): Active | pEC50 [4]: 5.12 | Activity (Homo sapiens [12]): Active

From ChEMBL document CHEMBL1795270, “Synthesis and biological evaluation of a novel human stem/progenitor cells proliferation activator: 4-(4-(5-mercapto-1,3,4-oxadiazol-2-yl)phenyl) thiosemicarbazide (Stemazole)” (Eur J Med Chem, 2011)
